High-throughput results deposited in PubChem by several laboratories.
CHOP UPR activ: apoptotic UPR (CHOP) activation. CHO-CHOP luciferase reporter, luminescence; percent of tunicamycin response over DMSO baseline. 0.34% of 330,000 active. AID 449763. activation, % at 10 µM;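 active = at 10 µM dose, activation of 40% or more, normalized to positive control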;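 also: 100% = tunicamycin at 10 µg/mL and 0% = DMSO alone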
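System: CHO-CHOP luciferase reporter cell line | Buffer or medium: F12 medium containing 10% fetal bovine serum | Doses: One dose, 10 µM in 0.5% DMSO | Times: 6 h compound exposure at 37 °C after overnight seeding | Signal: Luciferase luminescence | Read-out: % activation vs tunicamycin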
XBP1 UPR activ: adaptive UPR (XBP1) activation. activation, % at 20 µM. AID 463104. CHO-XBP1 luciferase reporter, IRE1-XBP1 UPR activation, luminescence; percent of tunicamycin response, DMSO as zero. 0.33% of 330,000 active;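 active = versus positive control, 20 µM dose yields 30% or more activation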;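 also: 100% = tunicamycin at 10 µg/mL and 0% = DMSO only wells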
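Test system: CHO-XBP1 luciferase reporter cells | Buffer or medium: Serum-containing F12 medium, 10% FBS | Schedule: 6 h compound exposure at 37 °C, 5% CO2 | Detection: Steady-Glo luciferase glow luminescence, 10 min after reagent addition | Read-out basis: Activation, % of tunicamycin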
Beta cell apopt: blocks beta cell apoptosis; INS-1E cytokine-induced death, ATP luminescence, 48 h; percent of positive-control rescue, neutral wells zero; protection from apoptosis, % (no concentration beside the values); 0.8% of 300,000 active;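 active = Every replicate reaches about 75%, or at least half do and their mean reaches it too, limit read from the data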;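 also: 0% = cytokine-treated negative control wells and 100% = positive control rescue; higher means more ATP so stronger rescue from cytokine killing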
CSC inhib: blocks cancer stem cells. inhibition, % at 7.5 µM. cancer stem cell-like cells viability, luminescence. AID 2717. 1.1% of 300,000 active; in the data active = inhibition above about 75%; tested in HMLE shEcad cells
T cruzi repl: T. cruzi replication inhibition; inhibition, % (concentration not given with the values); 1.4% of 300,000 active; T. cruzi beta-gal in NIH3T3, luminescence, 90 h; AID 1885;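 active = mean inhibition across valid replicates above about 55%, limit read from the data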;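 also: signal also drops with host cell toxicity which is not excluded here; 0% = plate median of DMSO wells and 100% = zero luminescence signal; higher percent means less beta-gal luminescence so fewer parasites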
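System: mouse NIH/3T3 fibroblasts infected with β-gal-expressing T. cruzi Tulahuen C4 / Input: NIH/3T3 cells, 5,000 per well / Buffer or medium: Low-serum DMEM with 2% FBS / Probe or stimulus: 5000 reporter trypomastigotes per well / Schedule: ≥90 h infection period, 3 h prior cell attachment / Measured by: GalScreen luminescence, 60 min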
Mdm2 MdmX PPI: disrupts the human Mdm2-MdmX interaction; O15151+Q00987; SaOS-2 split-luciferase Mdm2/MdmX complementation, luminescence; inhibition, % at 8 µM; 3% of 330,000 active; AID 485346;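 active = inhibition of at least 50% at 8 µM in the primary screen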
Target sequence (O15151 whole entry, looked up): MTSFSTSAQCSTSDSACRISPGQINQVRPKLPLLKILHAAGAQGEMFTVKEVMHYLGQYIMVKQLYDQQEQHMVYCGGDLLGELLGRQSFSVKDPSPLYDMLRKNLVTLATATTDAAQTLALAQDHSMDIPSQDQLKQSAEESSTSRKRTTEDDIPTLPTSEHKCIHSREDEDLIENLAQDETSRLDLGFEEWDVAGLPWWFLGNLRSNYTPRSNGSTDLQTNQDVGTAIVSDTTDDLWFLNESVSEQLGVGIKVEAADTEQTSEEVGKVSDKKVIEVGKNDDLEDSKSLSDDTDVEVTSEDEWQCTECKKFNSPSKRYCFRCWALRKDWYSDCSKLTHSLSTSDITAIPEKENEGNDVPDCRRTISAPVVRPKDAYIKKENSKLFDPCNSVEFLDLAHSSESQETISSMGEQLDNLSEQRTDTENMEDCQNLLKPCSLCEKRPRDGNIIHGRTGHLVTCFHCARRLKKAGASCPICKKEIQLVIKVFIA
Target sequence (Q00987 whole entry, looked up): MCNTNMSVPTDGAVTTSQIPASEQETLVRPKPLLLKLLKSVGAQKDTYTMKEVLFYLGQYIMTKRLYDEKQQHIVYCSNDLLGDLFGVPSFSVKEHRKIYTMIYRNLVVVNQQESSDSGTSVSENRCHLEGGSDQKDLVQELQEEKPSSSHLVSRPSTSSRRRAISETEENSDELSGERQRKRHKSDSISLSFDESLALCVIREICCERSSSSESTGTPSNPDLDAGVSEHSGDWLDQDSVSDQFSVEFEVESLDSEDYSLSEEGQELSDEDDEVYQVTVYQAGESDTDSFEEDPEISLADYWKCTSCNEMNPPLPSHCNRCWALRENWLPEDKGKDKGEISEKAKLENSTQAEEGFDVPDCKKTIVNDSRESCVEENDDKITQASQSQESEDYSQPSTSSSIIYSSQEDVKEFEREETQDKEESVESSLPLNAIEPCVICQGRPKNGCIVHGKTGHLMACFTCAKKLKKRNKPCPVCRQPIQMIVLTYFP
Mdm2-MdmX conf: confirmation of human Mdm2/MdmX interaction inhibitors; shares compounds with Mdm2 MdmX PPI; Mdm2-MdmX binding, luminescent assay; inhibition, % at 8 µM; 55% of 10,000 active; in the data active = inhibition above about 40%
FLuc counter: full-length luciferase inhibition in Mdm2/MdmX counter-screen | shares compounds with Mdm2 MdmX PPI | 77% of 6,200 active | SaOS-2 full-length luciferase counterscreen, luminescence | inhibition, % at 8 µM;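 active = mean inhibition at 8 µM reaching about 37%, which flags the compound as non-specific, limit read from the data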;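 also: p53-null SaOS-2 cells with luciferase driven by a doxycycline-inducible promoter; compound on cells about two nights before reading with doxycycline added after day one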
Starred values were filed as active, the others as inactive; / = no result shown. The list is not random: actives were taken first. Their share in the collection is about 5%.

SMILES | CHOP UPR activ | XBP1 UPR activ | Beta cell apopt | CSC inhib | T cruzi repl | Mdm2 MdmX PPI | Mdm2-MdmX conf | others
Cc1cc(C)c(S(=O)(=O)NCc2csc(C)n2)c(C)c1 | 0.9 | -1.8 | 0.0 | 1.7 | -6.3 | 0.7 | /
Cc1c(-c2ccccc2)nc2ccccc2c1C(=O)NCc1cccs1 | 1.3 | -1.1 | 4.6 | -15.0 | -12.9 | -16.1 | /
CCOc1ccccc1C(=O)N/N=C/c1coc2ccc(C)cc2c1=O | 1.3 | 0.3 | -4.1 | -6.7 | / | 78.6* | 28.6
CC(=O)c1ccc(N2CCC(c3cc(-c4ccc(Cl)cc4Cl)n[nH]3)CC2)c([N+](=O)[O-])c1 | 4.6 | 1.6 | 20.3 | 118.0* | 62.1* | 52.1* | 37.1
Cc1cc(=O)oc2cc(OCc3ccc(C(=O)OCC(=O)Nc4ccc(N(C)C)cc4)cc3)ccc12 | 0.2 | 1.9 | / | / | -1.1 | 5.9 | /
CS(=O)(=O)c1ccc2nc(NC(=O)Nc3cccc(Cl)c3)sc2c1 | 5.9 | 21.4 | 50.9 | 63.0 | 2.1 | 91.7* | 64.2* | FLuc counter=76.8*
Cc1ccc(-n2nnnc2SCC(=O)Nc2ccc3c(c2)COC3=O)cc1C | 1.8 | 5.1 | 2.8 | 4.4 | -6.0 | 51.4* | 9.1
CCOC(=O)/C(C(N)=NCC(C)C)=C(/O)c1ccccc1 | 1.2 | 0.2 | / | 17.0 | -2.8 | -20.6 | /
CC(C)[C@H](NC(=O)[C@H]1N2C(=O)c3ccccc3C2SC1(C)C)C(=O)NCc1ccco1 (stereo partly drawn) | 1.2 | -4.7 | -3.4 | 10.7 | -5.0 | 22.6 | /
CCN1C(=O)c2cccc3c(S(=O)(=O)Nc4ccccc4)ccc1c23 | 1.1 | -0.1 | -9.5 | 0.2 | 22.2 | 81.2* | 73.0* | FLuc counter=70.3*
CCOC(=O)c1c(C)[nH]c(C)c1C(=O)COc1ncnc2cc([N+](=O)[O-])ccc12 | 0.4 | -5.1 | -0.6 | 2.1 | 50.3 | 12.3 | /
O=C(CSc1nccc(=O)[nH]1)Nc1cccc(S(=O)(=O)N2CCOCC2)c1 | 3.1 | 0.9 | -9.7 | -12.3 | -1.4 | -19.2 | /
O=C(COC(=O)c1nc(Cl)ccc1Cl)NCc1cccs1 | -0.2 | -0.9 | 0.1 | -0.1 | -5.0 | 19.0 | /
CCn1cc(C(=O)NCCC2=CCCCC2)c(=O)c2cc(S(=O)(=O)N(C)C)ccc21 | -1.8 | -1.1 | 8.1 | -14.9 | 11.2 | 19.8 | /
COc1ccc(NS(=O)(=O)c2ccc3nc(COc4ccc5ccccc5c4)[nH]c3c2)cc1 | -0.6 | -1.9 | 17.2 | 46.0 | 16.0 | 40.3 | /
Cc1cccc2sc(NNC(=O)c3ccc(S(=O)(=O)N4CC(C)CC(C)C4)cc3)nc12 (stereo not drawn) | -1.1 | 6.6 | 110.4* | 117.6* | 65.6* | 88.4* | 86.7* | FLuc counter=55.2*
CC1(C)Cc2c(c(N3CCOCC3)nc3sc4c(NN)ncnc4c23)CS1 | 3.5 | 8.5 | 81.1* | 87.2* | 26.7 | 60.6* | 12.3
O=C1C2C3C=CC(C3)C2C(=O)N1c1cccc(-c2nc3ccccc3o2)c1 (stereo not drawn) | -0.7 | 7.1 | -5.5 | -7.8 | -6.4 | 17.3 | /
CC(C)C(NS(=O)(=O)c1cccc(C(F)(F)F)c1)C(=O)NCc1cccs1 (stereo not drawn) | -1.5 | -1.0 | 1.8 | -13.6 | / | -16.8 | /
CCn1cc(CN2N=C(C)CC2c2ccccc2)c(C)n1 (stereo not drawn) | -1.4 | -1.0 | -1.8 | -10.5 | 4.9 | -8.3 | /
CC(C)N(C(=O)[C@H]1C[C@H](CC(=O)NCCCn2ccnc2)C(=O)N2CCc3c([nH]c4cc(CCC(=O)N(C)C)ccc34)[C@]12C)C(C)C | 2.1 | 1.9 | / | / | / | 14.4 | /
Cc1ccccc1CS(=O)(=O)c1snnc1C | -2.1 | 1.9 | -5.7 | 6.5 | -12.5 | 15.5 | /
CCNc1nc(NCC)nc(Oc2ccc(OCC)nn2)n1 | -3.4 | -0.5 | -4.8 | 9.9 | -11.6 | 21.2 | /
CC(=O)Nc1ccc(NC(=O)CSc2nnnn2-c2ccc3c(c2)OCCO3)cc1 | -0.5 | 0.7 | 0.8 | 0.2 | -3.1 | 51.5* | 3.6
CCN(CC)CCn1c(SCC(=O)Nc2cccc(OC)c2)nc2c(sc3ccccc32)c1=O | -0.4 | 3.4 | 7.4 | 16.2 | 6.6 | 51.5* | 36.0
SMILES | CHOP UPR activ | XBP1 UPR activ | Beta cell apopt | CSC inhib | T cruzi repl | Mdm2 MdmX PPI | Mdm2-MdmX conf | others
COc1ccc(O[C@H]2C=C[C@@H](c3ccccc3)O[C@@H]2COC(=O)CC/C(C)=N/OC[C@@H](O)[C@H]2O[C@@H]3OC(C)(C)O[C@@H]3[C@H]2O)cc1 | 2.4 | -1.5 | -5.0 | -5.9 | 4.5 | 6.2 | /
O=C(c1cc([N+](=O)[O-])ccc1N1CCOCC1)N1CCN(c2ccccc2)CC1 | 0.0 | 15.6 | 53.1 | / | 9.9 | 57.9* | 77.2* | FLuc counter=95.4*
C/C(CC(=O)Nc1cccnc1)=N\NC(=O)C(C)Oc1ccc(Cl)cc1Cl (stereo not drawn) | 0.1 | -1.9 | 4.5 | 14.9 | -24.1 | 4.9 | /
Cc1ccc(/C=N/NC(=O)c2ccc3ccccc3c2)s1 | 1.6 | 8.5 | 7.4 | 50.0 | -24.3 | 56.5* | 68.4* | FLuc counter=73.1*
CCCCCCCCCCCCCCCC[n+]1ccc(C(N)=O)cc1 | 1.2 | -1.3 | 7.5 | / | / | 78.1* | 77.0* | FLuc counter=57.4*
COc1cc(OC)c(OC)cc1/C=N/Nc1nc2ccccc2[nH]1 | 1.7 | 4.9 | -3.3 | -14.7 | -24.5 | 24.1 | /
CCOc1ccc2nc(NC(NC(=O)CC)(C(=O)OC)C(F)(F)F)sc2c1 (stereo not drawn) | -2.3 | -0.5 | 3.4 | -2.8 | -3.5 | -6.4 | /
N#CC1=C(S)N(c2ccccc2)C(c2ccc(-c3ccccc3Cl)o2)NC1=O (stereo not drawn) | 0.7 | -2.5 | -0.1 | / | -3.9 | 22.6 | /
Oc1ccc(/C=N/Nc2nc(-c3ccc(Cl)cc3)cc(C(F)(F)F)n2)cc1 | 5.2 | 3.2 | -3.5 | 85.4* | 15.7 | 57.0* | 21.7
COc1cc(NC(=O)c2cccs2)c(C(=O)OCC(=O)NC(C)c2ccccc2)cc1OC (stereo not drawn) | -0.1 | 3.1 | -0.9 | -14.8 | 2.3 | 14.6 | /
Cc1ccc(C(=O)NC(=S)Nc2cc(C(F)(F)F)ccc2Cl)cc1 | 0.6 | 7.1 | 5.2 | 1.4 | -16.2 | 55.1* | -13.9
COC(=O)CC1COc2ccccc2N1S(=O)(=O)c1ccc(OC)cc1 (stereo not drawn) | 1.4 | -1.4 | 1.7 | 47.4 | 6.8 | 55.4* | 50.6* | FLuc counter=60.8*
O=C1/C(=C/c2ccccc2)SC(=S)N1CC(=O)N1CCCCC1c1cccnc1 (stereo not drawn) | -0.3 | -2.4 | -29.7 | 10.4 | 28.5 | 84.9* | 31.8 | FLuc counter=20.6
Cc1cc(SCC(=O)NN)c2cc(Br)ccc2n1 | 1.8 | -0.9 | 8.6 | 21.9 | 19.0 | 45.1 | /
